Measurements from ChEMBL document CHEMBL4351006, “A new exploration towards aminothiazolquinolone oximes as potentially multi-targeting antibacterial agents: Design, synthesis and evaluation acting on microbes, DNA, HSA and topoisomerase IV” (Eur J Med Chem, 2019).
Converted amounts (≈) assume the structure as drawn.

What was measured:
Staphylococcus aureus [1] = assay: Antibacterial activity against methicillin resistant Staphylococcus aureus N315 assessed as reduction in bacterial cell viability incubated for 24 hrs by two fold serial dilution method; assay type: functional; settings: N315, 24 h
In short: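 MIC by two-fold serial dilution following CLSI, with chloromycin and norfloxacin as reference drugs.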

Enterococcus faecalis = assay: Antibacterial activity against Enterococcus faecalis assessed as reduction in bacterial cell viability incubated for 24 hrs by two fold serial dilution method; assay type: functional
In short: (§1)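 Broth two-fold serial dilution run to CLSI guidelines. Chloromycin, norfloxacin and fluconazole served as reference drugs.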

Staphylococcus aureus [2] = assay: Antibacterial activity against Staphylococcus aureus assessed as reduction in bacterial cell viability incubated for 24 hrs by two fold serial dilution method; assay type: functional; in short: as §1
Staphylococcus aureus [3] = assay: Antibacterial activity against Staphylococcus aureus ATCC 25923 assessed as reduction in bacterial cell viability incubated for 24 hrs by two fold serial dilution method; assay type: functional; settings: ATCC 25923, 24 h; in short: as §1
Staphylococcus aureus [4] = assay: Antibacterial activity against Staphylococcus aureus ATCC 29213 assessed as reduction in bacterial cell viability incubated for 24 hrs by two fold serial dilution method; assay type: functional; settings: ATCC 29213, 24 h; in short: as §1
Klebsiella pneumoniae = assay: Antibacterial activity against Klebsiella pneumoniae assessed as reduction in bacterial cell viability incubated for 24 hrs by two fold serial dilution method; assay type: functional; in short: as §1
Escherichia coli [5] = assay: Antibacterial activity against Escherichia coli ATCC 25922 assessed as reduction in bacterial cell viability incubated for 24 hrs by two fold serial dilution method; assay type: functional; settings: ATCC 25922, 24 h; in short: as §1
Escherichia coli [6] = assay: Antibacterial activity against Escherichia coli assessed as reduction in bacterial cell viability incubated for 24 hrs by two fold serial dilution method; assay type: functional; in short: as §1
Pseudomonas aeruginosa [7] = assay: Antibacterial activity against Pseudomonas aeruginosa assessed as reduction in bacterial cell viability incubated for 24 hrs by two fold serial dilution method; assay type: functional; in short: as §1
Pseudomonas aeruginosa [8] = assay: Antibacterial activity against Pseudomonas aeruginosa ATCC 27853 assessed as reduction in bacterial cell viability incubated for 24 hrs by two fold serial dilution method; assay type: functional; settings: ATCC 27853, 24 h; in short: as §1
Acinetobacter baumannii = assay: Antibacterial activity against Acinetobacter baumannii assessed as reduction in bacterial cell viability incubated for 24 hrs by two fold serial dilution method; assay type: functional; in short: as §1
Candida albicans [9] = assay: Antifungal activity against Candida albicans assessed as reduction in fungal cell viability incubated for 24 hrs by two fold serial dilution method; assay type: functional; in short: as §1
Candida albicans [10] = assay: Antifungal activity against Candida albicans ATCC 90023 assessed as reduction in fungal cell viability incubated for 24 hrs by two fold serial dilution method; assay type: functional; settings: ATCC 90023, 24 h; in short: as §1
Candida tropicalis = assay: Antifungal activity against Candida tropicalis assessed as reduction in fungal cell viability incubated for 24 hrs by two fold serial dilution method; assay type: functional; in short: as §1
Aspergillus fumigatus = assay: Antifungal activity against Aspergillus fumigatus assessed as reduction in fungal cell viability incubated for 24 hrs by two fold serial dilution method; assay type: functional; in short: as §1
Candida parapsilosis = assay: Antifungal activity against Candida parapsilosis ATCC 22019 assessed as reduction in fungal cell viability incubated for 24 hrs by two fold serial dilution method; settings: Lodderomyces parapsilosis, ATCC 22019, 24 h

Row | Compound | MIC (Staphylococcus aureus [1]) | MIC (Enterococcus faecalis) | MIC (Staphylococcus aureus [2]) | MIC (Staphylococcus aureus [3]) | MIC (Staphylococcus aureus [4]) | MIC (Klebsiella pneumoniae) | MIC (Escherichia coli [5]) | MIC (Escherichia coli [6]) | MIC (Pseudomonas aeruginosa [7]) | MIC (Pseudomonas aeruginosa [8]) | MIC (Acinetobacter baumannii) | MIC (Candida albicans [9]) | MIC (Candida albicans [10]) | MIC (Candida tropicalis) | MIC (Aspergillus fumigatus) | MIC (Candida parapsilosis)
1 | CCn1cc(-c2csc(N)n2)c(=O)c2cc(N3CCN(C/C(=N/OC)c4ccc(Cl)cc4)CC3)c(Cl)cc21 | 224 µM (≈ 128 µg/mL) | 448 µM (≈ 256 µg/mL) | 224 µM (≈ 128 µg/mL) | 224 µM (≈ 128 µg/mL) | 224 µM (≈ 128 µg/mL) | 448 µM (≈ 256 µg/mL) | 448 µM (≈ 256 µg/mL) | 448 µM (≈ 256 µg/mL) | 448 µM (≈ 256 µg/mL) | 448 µM (≈ 256 µg/mL) | 448 µM (≈ 256 µg/mL) | 448 µM (≈ 256 µg/mL) | 224 µM (≈ 128 µg/mL) | 448 µM (≈ 256 µg/mL) | 448 µM (≈ 256 µg/mL) | 448 µM (≈ 256 µg/mL)
2 | CCn1cc(-c2csc(N)n2)c(=O)c2cc(F)c(N3CCN(C/C(=N/OC)c4ccc(OC)cc4)CC3)cc21 | 465 µM (≈ 256 µg/mL) | 232 µM (≈ 128 µg/mL) | 465 µM (≈ 256 µg/mL) | 465 µM (≈ 256 µg/mL) | 465 µM (≈ 256 µg/mL) | 465 µM (≈ 256 µg/mL) | 232 µM (≈ 128 µg/mL) | 465 µM (≈ 256 µg/mL) | 465 µM (≈ 256 µg/mL) | 465 µM (≈ 256 µg/mL) | 465 µM (≈ 256 µg/mL) | 232 µM (≈ 128 µg/mL) | 465 µM (≈ 256 µg/mL) | 232 µM (≈ 128 µg/mL) | 465 µM (≈ 256 µg/mL) | 465 µM (≈ 256 µg/mL)
3 | CCn1cc(-c2csc(N)n2)c(=O)c2cc(F)c(N3CCN(C/C(=N/OC)c4ccc(Cl)cc4Cl)CC3)cc21 | 434 µM (≈ 256 µg/mL) | 434 µM (≈ 256 µg/mL) | 217 µM (≈ 128 µg/mL) | 54 µM (≈ 31.8 µg/mL) | 217 µM (≈ 128 µg/mL) | 217 µM (≈ 128 µg/mL) | 869 µM (≈ 512 µg/mL) | 109 µM (≈ 64.3 µg/mL) | 217 µM (≈ 128 µg/mL) | 217 µM (≈ 128 µg/mL) | 54 µM (≈ 31.8 µg/mL) | 434 µM (≈ 256 µg/mL) | 217 µM (≈ 128 µg/mL) | 54 µM (≈ 31.8 µg/mL) | 434 µM (≈ 256 µg/mL) | 217 µM (≈ 128 µg/mL)
4 | CCn1cc(-c2csc(N)n2)c(=O)c2cc(N3CCN(C/C(C)=N/O)CC3)c(Cl)cc21 | 139 µM (≈ 64.1 µg/mL) | 139 µM (≈ 64.1 µg/mL) | 35 µM (≈ 16.1 µg/mL) | 17 µM (≈ 7.84 µg/mL) | 139 µM (≈ 64.1 µg/mL) | 139 µM (≈ 64.1 µg/mL) | 278 µM (≈ 128 µg/mL) | 69 µM (≈ 31.8 µg/mL) | 139 µM (≈ 64.1 µg/mL) | 555 µM (≈ 256 µg/mL) | 278 µM (≈ 128 µg/mL) | 69 µM (≈ 31.8 µg/mL) | 139 µM (≈ 64.1 µg/mL) | 278 µM (≈ 128 µg/mL) | 278 µM (≈ 128 µg/mL) | 278 µM (≈ 128 µg/mL)
5 | CCn1cc(-c2csc(N)n2)c(=O)c2cc(F)c(N3CCN(C/C(=N/OC)c4ccc(F)cc4)CC3)cc21 | 238 µM (≈ 128 µg/mL) | 475 µM (≈ 256 µg/mL) | 475 µM (≈ 256 µg/mL) | 238 µM (≈ 128 µg/mL) | 475 µM (≈ 256 µg/mL) | 951 µM (≈ 512 µg/mL) | 951 µM (≈ 512 µg/mL) | 475 µM (≈ 256 µg/mL) | 951 µM (≈ 512 µg/mL) | 951 µM (≈ 512 µg/mL) | 951 µM (≈ 512 µg/mL) | 951 µM (≈ 512 µg/mL) | 951 µM (≈ 512 µg/mL) | 951 µM (≈ 512 µg/mL) | 951 µM (≈ 512 µg/mL) | 951 µM (≈ 512 µg/mL)
6 | CCn1cc(-c2csc(N)n2)c(=O)c2cc(N3CCN(C/C(=N/OC)c4ccc(F)cc4)CC3)c(Cl)cc21 | 14 µM (≈ 7.77 µg/mL) | 58 µM (≈ 32.2 µg/mL) | 29 µM (≈ 16.1 µg/mL) | 58 µM (≈ 32.2 µg/mL) | 58 µM (≈ 32.2 µg/mL) | 231 µM (≈ 128 µg/mL) | 58 µM (≈ 32.2 µg/mL) | 14 µM (≈ 7.77 µg/mL) | 461 µM (≈ 256 µg/mL) | 58 µM (≈ 32.2 µg/mL) | 115 µM (≈ 63.8 µg/mL) | 231 µM (≈ 128 µg/mL) | 58 µM (≈ 32.2 µg/mL) | 58 µM (≈ 32.2 µg/mL) | 29 µM (≈ 16.1 µg/mL) | 58 µM (≈ 32.2 µg/mL)
7 | CCn1cc(-c2csc(N)n2)c(=O)c2cc(F)c(N3CCN(C/C(C)=N/OCc4ccc(Cl)cc4Cl)CC3)cc21 | 424 µM (≈ 256 µg/mL) | 424 µM (≈ 256 µg/mL) | 848 µM (≈ 512 µg/mL) | 848 µM (≈ 512 µg/mL) | 848 µM (≈ 512 µg/mL) | 848 µM (≈ 512 µg/mL) | 848 µM (≈ 512 µg/mL) | 424 µM (≈ 256 µg/mL) | 848 µM (≈ 512 µg/mL) | 848 µM (≈ 512 µg/mL) | 848 µM (≈ 512 µg/mL) | 848 µM (≈ 512 µg/mL) | 106 µM (≈ 64 µg/mL) | 424 µM (≈ 256 µg/mL) | 424 µM (≈ 256 µg/mL) | 848 µM (≈ 512 µg/mL)
8 | CCn1cc(-c2csc(N)n2)c(=O)c2cc(N3CCN(C/C(=N/OC)c4ccc(Cl)cc4Cl)CC3)c(Cl)cc21 | 211 µM (≈ 128 µg/mL) | 211 µM (≈ 128 µg/mL) | 422 µM (≈ 256 µg/mL) | 422 µM (≈ 256 µg/mL) | 211 µM (≈ 128 µg/mL) | 422 µM (≈ 256 µg/mL) | 422 µM (≈ 256 µg/mL) | 422 µM (≈ 256 µg/mL) | 422 µM (≈ 256 µg/mL) | 422 µM (≈ 256 µg/mL) | 422 µM (≈ 256 µg/mL) | 422 µM (≈ 256 µg/mL) | 845 µM (≈ 512 µg/mL) | 422 µM (≈ 256 µg/mL) | 422 µM (≈ 256 µg/mL) | 422 µM (≈ 256 µg/mL)
9 | OC(Cn1cncn1)(Cn1cncn1)c1ccc(F)cc1F [FLUCONAZOLE] |  |  |  |  |  |  |  |  |  |  |  | 13 µM (≈ 3.98 µg/mL) | 7 µM (≈ 2.14 µg/mL) | 26 µM (≈ 7.96 µg/mL) | 836 µM (≈ 256 µg/mL) | 13 µM (≈ 3.98 µg/mL)
